Measurements: ChEMBL document CHEMBL1806486, “Discovery and evaluation of 3-phenyl-1H-5-pyrazolylamine-based derivatives as potent, selective and efficacious inhibitors of FMS-like tyrosine kinase-3 (FLT3)” (Bioorg Med Chem, 2011)

Key:
[1] = biological target: T1, Receptor-type tyrosine-protein kinase FLT3 (Homo sapiens, UniProt P36888); experiment: Inhibition of GST-tagged FLT3 expressing wild type kinase domain expressed in Sf9 insect cells after 4 hrs by Kinase-Glo assay
T1 sequence (P36888 whole entry): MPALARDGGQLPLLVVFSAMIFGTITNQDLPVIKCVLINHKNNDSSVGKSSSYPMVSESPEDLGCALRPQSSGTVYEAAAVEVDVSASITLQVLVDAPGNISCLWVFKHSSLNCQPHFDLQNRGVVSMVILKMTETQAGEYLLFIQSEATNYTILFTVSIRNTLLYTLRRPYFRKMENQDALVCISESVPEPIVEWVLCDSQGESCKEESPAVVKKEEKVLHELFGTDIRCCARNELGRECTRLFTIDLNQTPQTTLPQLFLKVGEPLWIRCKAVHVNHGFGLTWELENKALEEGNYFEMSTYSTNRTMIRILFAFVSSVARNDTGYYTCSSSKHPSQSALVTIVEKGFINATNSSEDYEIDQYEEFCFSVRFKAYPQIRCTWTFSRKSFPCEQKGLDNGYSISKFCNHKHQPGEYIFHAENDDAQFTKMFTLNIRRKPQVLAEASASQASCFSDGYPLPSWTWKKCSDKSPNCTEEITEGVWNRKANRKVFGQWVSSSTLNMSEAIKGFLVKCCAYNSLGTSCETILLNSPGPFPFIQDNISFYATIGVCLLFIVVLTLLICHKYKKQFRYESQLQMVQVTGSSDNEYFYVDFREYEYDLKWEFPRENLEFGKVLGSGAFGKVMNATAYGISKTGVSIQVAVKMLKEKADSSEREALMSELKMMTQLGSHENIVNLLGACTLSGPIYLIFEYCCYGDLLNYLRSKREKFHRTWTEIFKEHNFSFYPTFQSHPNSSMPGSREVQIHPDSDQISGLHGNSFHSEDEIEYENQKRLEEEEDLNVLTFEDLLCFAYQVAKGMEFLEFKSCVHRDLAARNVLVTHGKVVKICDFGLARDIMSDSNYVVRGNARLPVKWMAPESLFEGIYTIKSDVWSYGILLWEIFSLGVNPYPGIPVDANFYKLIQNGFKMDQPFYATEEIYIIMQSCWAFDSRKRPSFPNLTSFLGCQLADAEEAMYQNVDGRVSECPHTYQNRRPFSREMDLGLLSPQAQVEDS

MOLM-13 = experiment: Antitumor activity against human MOLM13 cells xenografted in iv dosed athymic nu/nu nude mouse assessed as inhibition of tumor growth administered qd for two weeks; format: functional, organism-based
Procedure, shortened: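 Athymic nu/nu mice (9 weeks old) received 1 × 10^6 MOLM-13 cells s.c. in the left flank. They were randomized at a mean tumor volume of about 200 mm3, with 7–8 per group. Dosing was iv once daily at 10 or 50 mg/kg on days 1–5 and 8–12, in 10% DMSO/20% Cremophor/70% saline. Vehicle controls were dosed the same way. Caliper volume = (width × length²)/2, reported as mean ± SEM.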

MOLT-4 = experiment: Antiproliferation activity against human MOLT4 after 72 hrs by MTS method; format: functional; conditions: MOLT-4, 72 h

IC50 [1]: 0.006 µM
GI50 (MOLT-4): 7.4 µM
Compound: Cc1nc(Nc2cc(-c3cccc(NS(=O)(=O)c4ccccc4)c3)n[nH]2)cc(N2CCN(C)CC2)n1
Activity (MOLM-13): Dose-dependent effect
